Measurements from different studies.
Lines come from different studies, so protocols differ.

`CS(=O)(=O)CCNCc1ccc(-c2ccc3ncnc(Nc4ccc(OCc5cccc(F)c5)c(Cl)c4)c3c2)o1` gave an AUC of 9070 ng·h/mL (human; serum; oral; 1250 mg; single dose).
`COc1cc(C(=O)NC2CCN(C)CC2)c(F)cc1Nc1ncc(C(F)(F)F)c(Oc2cccc3c2C(=O)N(C)C3)n1` has an AUC of 35.4 µM·h (human; plasma; oral; 200 mg; multiple doses, once daily, steady state, patients).
For `CCOc1ccc(Cc2cc([C@@H]3O[C@H](CO)[C@@H](O)[C@H](O)[C@H]3O)ccc2Cl)cc1`, the AUC was 493 ng·h/mL (human; plasma; oral; 10 mg; multiple doses, steady state).
`C[C@@H](c1ccc2nccn2c1)n1nnc2ncc(-c3cnn(C)c3)nc21` has an AUC of 4010 ng·h/mL (human; plasma; oral; 200 mg).
With `CS(=O)(=O)CCC#N` the AUC was 260000 ng·h/mL (human; plasma; oral; 300 mg; multiple doses, once daily).
For `OC[C@H]1O[C@@H](c2ccc(Cl)c(Cc3ccc(O[C@H]4CCOC4)cc3)c2)[C@H](O)[C@@H](O)[C@@H]1O`, the AUC was 3960 ng·h/mL (male human; plasma; oral; 25 mg; multiple doses, once daily, steady state, healthy volunteers).
`CC(C)(C)OC[C@@H]1C(=O)NCCN1C(=O)C[C@H](N)Cc1cc(F)c(F)cc1F` has an AUC of 94.2 ng·h/mL (human; plasma; oral; 5 mg; multiple doses, once daily, steady state).
The AUC of `Cc1ccc(C(=O)N(CCCN)[C@@H](c2oc3cc(Cl)ccc3c(=O)c2Cc2ccccc2)C(C)C)cc1` is reported as 8150 ng·h/mL (human; plasma; intravenous; 6 mg/m²; single dose, patients, infusion).
For `NS(=O)(=O)NCCNc1nonc1C(=NO)Nc1ccc(F)c(Br)c1`, the AUC was 22.9 µM·h (human; plasma; oral; 600 mg; multiple doses, twice daily, steady state, patients).
The AUC of `Cn1c(=O)oc2ccc(-c3ccc(C[C@@H](C#N)NC(=O)[C@@H]4CNCCCO4)cc3)cc21` is reported as 24.7 µM·h (male human; plasma; oral; 65 mg; single dose, healthy volunteers).
